Measurements of several laboratories.
Protocols differ between the studies behind these lines.
Target: Cyclin-dependent kinase 18 (CDK18, Homo sapiens, UniProt Q07002)

O=C1CCc2cc(Nc3cc(OC4CCOCC4)c([N+](=O)[O-])cc3Cl)ccc2N1 — remaining binding (cell-free assay; competition with immobilised ligand; 1 µM): 100%
C[C@@H]1CCN(c2nccc(-c3cnn4ncccc34)n2)C1 — remaining binding (binding; 1 µM): 100%
O=C(NCCCN1CCOCC1)c1ccc(Nc2nccc(-c3cc4ccccc4s3)n2)cc1 — remaining binding (binding; competition with immobilised ligand; 1 µM): 99%
CN(C)c1nccc(-c2cnn3ncccc23)n1 — remaining binding (binding; 1 µM): 89%
CNC(=O)[C@@H]1CC[C@@H](n2c(-c3ccc4cnccc4c3)nc3ccc(C(=O)NCc4cccc(C(N)=O)c4)cc32)C1 — remaining binding (binding; competition with immobilised ligand; 1 µM): 100%
Cc1cnn2ncc(-c3ccnc(N(C)C)n3)c2c1 — remaining binding (binding; 1 µM): 100%
CN1CCN(c2ccc(Nc3nccc(-c4ccccc4)n3)cc2C(F)(F)F)CC1 — remaining binding (binding; 10 µM): 23%
CN(C)c1nccc(-c2cnc3ncccn23)n1 — remaining binding (binding; 1 µM): 100%
C[C@H](c1cccc(C#N)c1)n1cc(Cl)cc(C(N)=O)c1=N — remaining binding (cell-free assay; competition with immobilised ligand; 1 µM): 100%
Nc1ncc2c(n1)-c1c([nH]c3ccc(C#CC4CC4)cc13)CCCC2 — remaining binding (binding; competition with immobilised ligand; 1 µM): 100%
N[C@@H]1CCN(c2nccc(-c3cnn4ncccc34)n2)C1 — remaining binding (binding; 1 µM): 100%
O=C(Nc1c[nH]nc1C(=O)NC1CCNCC1)c1cc(F)cc(F)c1 — remaining binding (binding; competition with immobilised ligand; 1 µM): 78%
C=CC(=O)N1CCC(C(=O)NCC(=O)N2CCN(c3nc(-c4cnc(N)nc4C(F)F)nc(N4CCOCC4)n3)CC2)CC1 — remaining binding (binding; competition with immobilised ligand; 1 µM): 95%
O=C(NCCCN1CCOCC1)c1ccc(Nc2ncc(Cl)c(-c3ccc(Cl)s3)n2)cc1 — remaining binding (binding; competition with immobilised ligand; 1 µM): 70%
CN(c1ccnc(CNc2nc(Nc3ccc4c(c3)CC(=O)N4)ncc2C(F)(F)F)n1)S(C)(=O)=O — remaining binding (cell-free assay; competition with immobilised ligand; 1 µM): 100%
C[C@@H](c1ccc(-n2cnc3c(N)ncnc32)cc1)N1CCc2nn(C)c(Cc3ccccc3)c2C1=O — remaining binding (binding; competition with immobilised ligand; 0.1 µM): 100%
CC1=C(C#N)[C@@H](c2ccc3[nH]nc(C)c3c2)C(C#N)=C(c2ccc(Cl)cc2)N1 — remaining binding (cell-free assay; competition with immobilised ligand; 1 µM): 100%
O=C(c1ccc(Nc2ncc(Cl)c(-c3cc4ccccc4s3)n2)cc1)N1CCC(N2CCCC2)CC1 — remaining binding (binding; competition with immobilised ligand; 1 µM): 64%
CN(C)c1ncnc(-c2ccc3nc(Nc4cc(CN5CCN(C(=O)CC(F)(F)F)CC5)ccn4)[nH]c3c2)c1Cl — remaining binding (cell-free assay; competition with immobilised ligand; 1 µM): 100%
COc1ncc2cc3ccccc3nc2c1C#N — remaining binding (cell-free assay; competition with immobilised ligand; 5 µM): 90%
F[C@@H]1CCN(c2nccc(-c3cnn4ncccc34)n2)C1 — remaining binding (binding; 1 µM): 86%
CN(C)C(=O)Cn1cc(-c2nc(C3(c4ccc(-c5cnc(N)nc5)cc4)CC3)no2)cn1 — remaining binding (cell-free assay; competition with immobilised ligand; 1 µM): 83%
